CHT block: human CHT choline transport inhibition | AID 488975 | CHT-expressing cells, membrane potential dye, choline response; active compounds read low | B-score at 10 µM | actives 0.86% (n = 310,000);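 active means B-score over 3 SD under the library average, and starting fluorescence ratio not unusually high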;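 further: choline stimulus applied at its EC90 after an EC20 pre-addition; B-score computed on integrated fluorescence ratio after choline addition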
Target sequence (Q9GZV3 whole entry, looked up): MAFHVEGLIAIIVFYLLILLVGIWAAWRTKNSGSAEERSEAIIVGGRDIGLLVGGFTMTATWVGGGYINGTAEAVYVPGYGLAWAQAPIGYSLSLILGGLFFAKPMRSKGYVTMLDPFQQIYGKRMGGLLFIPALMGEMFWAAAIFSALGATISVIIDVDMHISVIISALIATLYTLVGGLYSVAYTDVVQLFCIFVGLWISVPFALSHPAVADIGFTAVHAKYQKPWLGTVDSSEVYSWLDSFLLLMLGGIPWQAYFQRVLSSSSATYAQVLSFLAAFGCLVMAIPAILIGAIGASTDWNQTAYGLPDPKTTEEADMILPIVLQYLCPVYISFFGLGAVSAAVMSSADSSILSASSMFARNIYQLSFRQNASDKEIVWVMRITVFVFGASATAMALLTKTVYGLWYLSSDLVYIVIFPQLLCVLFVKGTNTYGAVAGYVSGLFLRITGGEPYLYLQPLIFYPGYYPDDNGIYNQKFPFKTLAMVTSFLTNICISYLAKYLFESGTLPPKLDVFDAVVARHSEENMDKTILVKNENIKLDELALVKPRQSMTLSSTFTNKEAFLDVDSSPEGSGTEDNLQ
NR2E3 ag-1: activates human NR2E3 receptor. CHO-S Gal4-NCOR/VP16-NR2E3 two-hybrid, luciferase. AID 602229. actives 0.35% (n = 360,000). Q9Y5X4. inhibition of corepressor binding, % at 3.98 µM;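 active means inhibition above the mean of all tested compounds plus 3 SD, cut at about 70% in these data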;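 further: 0% = DMSO with NR2E3 transfected cells and 100% = cells lacking NR2E3 construct; higher means lower luciferase signal from less NR2E3 corepressor binding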
NR2E3 ag-2: agonists of human nuclear receptor NR2E3. GST-NR2E3/biotin-RetCOR TR-FRET, 1536-well. inhibition of corepressor binding, % at 4.78 µM. Q9Y5X4. actives 0.12% (n = 320,000). AID 2300;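 active means percent inhibition above the cutoff of mean plus 3 SD of all tested compounds, set per screening campaign, cut at about 20% in these data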;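 further: 0% = DMSO wells and 100% = biotin wells as full block of FRET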
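Material – GST-tagged NR2E3 plus biotinylated RetCOR corepressor · Quantity – NR2E3 fusion 1.35 nM · Times – 5 h incubation at 4 °C · Medium – pH 7.5 Tris-based buffer · Technique – TR-FRET, Eu(K)-anti-GST donor, streptavidin-D2 acceptor, ex 340, em 617/671 nm · Benchmarks – high control biotin, low control 0.6% DMSO · Format – 1536-well plates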
NR2F2 inh: blocks human COUP-TFII nuclear receptor; actives 0.7% (n = 370,000); inhibition, % at 8.6 µM; HEK293T NGFI-A luciferase reporter, luminescence;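 active means inhibition above a per-plate cutoff, mean inhibition of test wells between control levels plus 3 SD, cut at about 38% in these data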;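 further: cells cotransfected with COUP-TFII expression vector driving the NGFI-A reporter; 0% = median of COUP-TF2 test wells and 100% = reporter-only cells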
CHT allo act: allosterically activates the human high affinity choline transporter | Q9GZV3 | CHT-expressing cells, membrane potential dye, choline EC20; active compounds read high; LV-AA mutant CHT in HEK293 cells | B-score at 10 µM | actives 0.49% (n = 310,000);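 active means initial fluorescence not abnormally high and integrated response B-score, plate-corrected, over 3 SD above library mean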
GalR3 antagonist: blocks the human galanin receptor 3; HEK293 GalR3-CNG cAMP membrane potential fluorescence; galR3 body fused to GalR1 C-terminus; inhibition, % at 3 µM; actives 0.44% (n = 360,000); AID 651719;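 active means inhibition above the screen-wide average plus 3 SD, cut at about 13% in these data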;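 further: forskolin and galanin both at EC90 stimulate the cells; cAMP rise reported by CNG channel membrane potential dye signal; 0% = forskolin plus galanin with DMSO and 100% = forskolin alone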
CHT block conf: human CHT inhibition, confirmatory screen. CHT-expressing cells, choline membrane potential dye; LV-to-AA substituted CHT, HEK293 cells. CHT activity remaining % of control (active compounds read low), % at 10 µM. shares compounds with CHT block. actives 70% (n = 2,400);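 active means choline transporter activity left, mean of duplicates at 10 µM, below buffer-only control mean minus 3 SD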;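 further: depolarization triggered by choline at its EC90 following an EC20 pre-addition; 0% = hemicholinium-3 full block and 100% = buffer-only control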
HEK293 MPD ctr: activity in parental HEK293 cells lacking CHT. membrane potential ratio readout (active if shifted either direction beyond buffer ±3SD; no single direction) at 10 µM. shares compounds with CHT block. membrane potential dye, choline response; active = decrease or increase beyond buffer ±3SD. actives 4% (n = 2,400);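 further: parental cells lack the transporter so any hit is non-specific; ratio is peak minus trough fluorescence over baseline after EC90 choline challenge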
* hit, by the source's call; i = inactive; · = no result shown. This is a sample that favours compounds with a hit; in the whole collection about 2.3% have one here.

SMILES	CHT block	NR2E3 ag-1	NR2E3 ag-2	NR2F2 inh	CHT allo act	GalR3 antagonist	CHT block conf	HEK293 MPD ctr
CCN(C(=O)c1cc2c(=O)n3ccccc3nc2n1CCCOC)C1CCCCC1	-5*	0	4	-6	i	2	45%*	i
O=C(N/N=C/c1ccncc1)c1cc([N+](=O)[O-])cc([N+](=O)[O-])c1	i	-14	3	-3	i	-2	·	·
CC1COCC(C)N1S(=O)(=O)c1ccc2c(c1)CCN2C(=O)C1CCC1 (stereo not given)	·	·	·	7	·	·	·	·
O=C(Nc1nnc(-c2cccnc2)s1)c1cnc2ccccc2c1	·	·	·	-38	·	·	·	·
O=C(Nc1ccc(Br)cc1Cl)Nn1cnnc1	-5*	-15	-1	14	i	-6	65%*	i
CCc1cc2c(NCc3ccco3)ncnc2s1	-6.6*	28	1	21	i	-5	50%*	i
COc1ccc(C(=O)OCc2nc(N)nc(Nc3ccccc3C)n2)cc1OC	i	21	1	9	i	-7	·	·
CC(C)OC(=O)c1cccc(-c2ccc(C=O)o2)c1	-5.2*	-22	-3	-20	i	-3	56%*	i
CCN(Cc1ccncc1)C(=O)c1cc(COc2c(C)cccc2C)on1	-5.5*	-47	4	19	i	3	53%*	i
Cc1ccsc1C(=O)N/N=C/c1ccc2c(c1)OCO2	i	-163	3	-34	i	-3	·	·
C/C(=N/NC(=O)CSc1nnc(-c2ccccc2)n1-c1ccc(Cl)cc1)c1cccc(O)c1	·	·	·	-1	·	·	·	·
COc1ccc(C(=O)N(C)Cc2ccc(C)o2)cc1OC1CCN(C(C)C)CC1	-6.3*	-5	1	7	i	-4	30%*	i
CC(=O)N/N=C/c1c(C)[nH]n(-c2ccccc2)c1=O	-5.8*	-12	0	11	i	1	i	i
COc1ccccc1NC(=O)C1CCCN(c2ncnc3c2nc2n3CCCCC2)C1 (stereo not given)	-6.8*	-3	0	-22	i	0	5.7%*	i
COCCN(C(=O)CCC(=O)Nc1cc(C)on1)C(C(=O)NC(C)(C)C)c1cccc(OC)c1OC (stereo not given)	-5.8*	9	2	3	i	-9	i	i
C/C(=N\NC(=O)c1ccccc1O)C1C(=O)c2ccccc2C1=O	-5*	-107	0	-27	i	-5	31%*	i
CC1CCCCC1NC(=O)c1cc2c(=O)n3ccccc3nc2n1C (stereo not given)	i	-26	-1	-14	i	4	·	·
CCOC(=O)c1ccccc1Oc1c(F)c(F)nc(NCCO)c1F	-5.5*	4	-1	10	i	-3	55%*	i
Cc1ccc(N/C(N)=N/c2nc3c(c(=O)[nH]2)CCCC3)c(C)c1	i	1	1	7	i	0	·	·
O=C(Cn1[nH]c(=O)c2ccccc2c1=O)OCC(=O)N1CCc2ccccc2C1	-5.4*	-17	-1	8	i	-3	i	i
CC(C)C(=O)Nc1ccc(N2CCN(C(=O)c3cccs3)CC2)cc1	i	-8	3	-14	i	-1	·	·
O=C(CSc1nnc(-c2ccccc2)n1-c1ccccc1)Nc1ccc(Oc2ccccc2)cc1	·	·	·	0	·	·	·	·
CC(C)(C)C(=O)COC(=O)c1ccc(N)c([N+](=O)[O-])c1	i	-3	0	8	i	-2	·	·
Cc1ccc(C(=O)CSc2n[nH]c(-c3ccco3)n2)cc1C	-5.1*	-1	3	19	i	-4	50%*	i
O=C(CCc1ccccc1)Nc1ccccc1[N+](=O)[O-]	i	-79	4	-30	i	-9	·	·
SMILES	CHT block	NR2E3 ag-1	NR2E3 ag-2	NR2F2 inh	CHT allo act	GalR3 antagonist	CHT block conf	HEK293 MPD ctr
CSc1ccc(-c2sc(Nc3ccccc3)n[n+]2-c2ccc(F)cc2)cc1	i	·	-2	·	i	·	·	·
COC(=O)c1cc(S(=O)(=O)N2CCN(C(C)=O)CC2)cn1C	·	·	·	-12	·	·	·	·
COC(=O)/C(=C/c1c[nH]c2ccccc12)[N+](=O)[O-]	-4.9*	4	0	2	i	-9	58%*	i
Cc1ccc2c(COC(=O)c3c(C)noc3C)cc(=O)oc2c1	-5.9*	-14	3	-16	i	-7	i	i
CCn1c(NCc2ccc(N(C)C)cc2)nc2ccccc21	i	0	3	-23	i	0	·	·
COc1ccccc1NS(=O)(=O)c1cc(C(=O)NCC(c2ccco2)N2CCCCC2)ccc1C (stereo not given)	-12*	-3	-5	25	i	-5	11%*	i
CCOC(=O)c1cnc2c(ccc3ccccc32)c1NCCO	i	-41	1	-11	i	-6	·	·
CN(Cc1ccccc1)S(=O)(=O)c1cccc(C(=O)OCc2cccc([N+](=O)[O-])c2)c1	·	·	·	-9	·	·	·	·
Cc1[nH]n(-c2ccc(Cl)cc2)c(=O)c1C(=O)c1ccccc1	-11*	-44	-2	16	i	6	i	i
COC(=O)C(C)Oc1ccc2c3c(c(=O)oc2c1)CCCCC3 (stereo not given)	-5.2*	-7	1	-7	i	-5	i	i
C[C@@H]1ON(C)[C@H]2C[C@H]3c4[nH]c5c(-c6ccc7c(c6)OCO7)cccc5c4CCN3C[C@@H]12	·	·	·	-4	·	·	·	·
O=C(Nc1ccc(Cl)cc1)Nc1ccc(N2CCC(C(F)(F)F)CC2)nc1	-6.1*	15	3	-24	i	-6	i	i
CSc1nnc(-c2ccc(F)cc2)o1	i	-3	4	-2	i	-7	·	·
Cc1cc(C(=O)CSc2n[nH]c(N)n2)c(C)n1-c1cc(F)ccc1F	-7.1*	-50	-4	-17	i	0	52%*	i
CC(=O)N(C)c1ccc(OCC(O)CN(c2ccccc2C)S(=O)(=O)c2ccc(C)cc2)cc1 (stereo not given)	-18*	44	0	-10	i	-4	-11%*	i
O=C(O)c1cnn(-c2nc(-c3cccc([N+](=O)[O-])c3)cs2)c1C(F)(F)F	-6*	-15	-1	17	i	-3	66%*	i
